The values below come from ChEMBL document CHEMBL1128365, “S-(5'-deoxy-5'-adenosyl)-1-aminoxy-4-(methylsulfonio)-2-cyclopentene (AdoMao): an irreversible inhibitor of S-adenosylmethionine decarboxylase with potent in vitro antitrypanosomal activity” (J Med Chem, 1995).

Molecules are shown by their SMILES. pIC50, pKi: −log10 of the molar value.

Assay [1] concerns Trypanosoma brucei brucei. Kind of assay: Compound was evaluated for the inhibition of growth of Trypanosoma brucei. In kind it is functional, organism-based. The essentials:
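T. brucei brucei bloodforms cultured in modified Iscove's medium, 3% CO2 in air, 37 °C, feeder layer-free. Inhibitor dissolved in medium; half the volume replaced daily with double-strength inhibitor. Growth read by daily cell counts, IC50 after 48 h. Alternatively: 24 h with inhibitor, wash, 24 h with 1.0 μCi [3H]hypoxanthine, filtration and scintillation counting. Mean of two determinations.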

The target of assay [2] is S-adenosylmethionine decarboxylase (Escherichia coli) (UniProt P0A7F6). Nature of the assay: compound was evaluated for the inhibitor against Escherichia coli S-adenosyl-L-methionine decarboxylase.
Assay [3] deals with T1, S-adenosylmethionine decarboxylase proenzyme (Homo sapiens) (UniProt P17707).
T1 sequence (whole entry): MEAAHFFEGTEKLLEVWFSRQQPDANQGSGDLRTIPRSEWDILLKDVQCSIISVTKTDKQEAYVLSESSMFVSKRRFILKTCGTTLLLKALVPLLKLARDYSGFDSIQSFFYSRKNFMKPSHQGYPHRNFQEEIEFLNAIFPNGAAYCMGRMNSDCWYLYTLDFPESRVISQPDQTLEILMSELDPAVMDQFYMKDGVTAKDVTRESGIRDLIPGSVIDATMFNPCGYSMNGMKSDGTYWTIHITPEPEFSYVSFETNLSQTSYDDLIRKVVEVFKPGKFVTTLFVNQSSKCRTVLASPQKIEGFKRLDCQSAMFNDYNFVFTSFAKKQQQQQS
Nature of the assay: (§1) compound was evaluated for the inhibitor constant against human S-adenosyl-L-methionine decarboxylase.

In assay [4] the target is T2, S-adenosylmethionine decarboxylase proenzyme (Homo sapiens, UniProt P17707).
T2 sequence (P17707 whole entry): T1 sequence (whole entry)
Described as §1.

Assay [5] concerns HL-60. Kind of assay: Polyamine levels in cultured HL60 cells on S-Adenosyl-methionine decarboxylase at the concentration of 50.0 uM. In kind it is functional, Homo sapiens. The essentials:
(§2)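 HL60 human promyelocytic leukemia cells exposed to inhibitor for 96 h, then sonicated. AdoMet-DC activity measured by the Anton and Kutny method. Intracellular putrescine, spermidine and spermine quantified by HPLC (Danzin method). Each value is the mean of two determinations.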

In assay [6] the test system is HL-60. Nature of the assay: Polyamine levels in cultured HL60 cells on S-Adenosyl-methionine decarboxylase at the concentration of 100.0 uM. In kind it is functional, Homo sapiens. The method in brief:
as §2

The test system of assay [7] is HL-60. Nature of the assay: Polyamine levels in cultured HL60 cells on S-Adenosyl-methionine decarboxylase at the concentration of 10.0 uM. It counts as functional, Homo sapiens. The method in brief:
as §2

Assay [8] concerns HL-60. Kind of assay: Polyamine levels in cultured HL60 cells on spermine at the concentration of 100.0 uM. In kind it is functional, Homo sapiens. The method in brief: as §2
Assay [9] relates to HL-60. Nature of the assay: Polyamine levels in cultured HL60 cells on putrescine at the concentration of 1.0 uM. In kind it is functional, Homo sapiens. The method in brief: as §2
Assay [10] has as its system HL-60. Kind of assay: Polyamine levels in cultured HL60 cells on spermine at the concentration of 0.1 uM. In kind it is functional, Homo sapiens. The essentials: as §2
For assay [11], the system named is HL-60. Nature of the assay: Polyamine levels in cultured HL60 cells on putrescine at the concentration of 10.0 uM. In kind it is functional, Homo sapiens. The essentials: as §2
Assay [12] addresses T2, S-adenosylmethionine decarboxylase proenzyme. Nature of the assay: (§3) Compound was evaluated for the inhibitor constant against human S-adenosyl-L-methionine decarboxylase.
Assay [13] has as its system HL-60. Kind of assay: Polyamine levels in cultured HL60 cells on spermine at the concentration of 10.0 uM. It counts as functional, Homo sapiens. The method in brief:
as §2

Assay [14] concerns HL-60. Nature of the assay: Polyamine levels in cultured HL60 cells on putrescine at the concentration of 0.1 uM. In kind it is functional, Homo sapiens. The essentials:
as §2

The test system of assay [15] is Trypanosoma brucei rhodesiense. Nature of the assay: Compound was evaluated for the percentage inhibition of growth of uM. In kind it is functional.
In assay [16] the test system is HL-60. Kind of assay: Polyamine levels in cultured HL60 cells on spermidine at the concentration of 0.1 uM. It counts as functional, Homo sapiens. The essentials:
as §2

Assay [17] concerns the target T1, S-adenosylmethionine decarboxylase proenzyme (Homo sapiens). The assay is described as §3.
The target in assay [18] is S-adenosylmethionine decarboxylase (Escherichia coli) (UniProt P0A7F6). Nature of the assay: Compound was evaluated for the inhibitor against Escherichia coli S-adenosyl-L-methionine decarboxylase.
In assay [19] the test system is HL-60. Kind of assay: Polyamine levels in cultured HL60 cells on spermine at the concentration of 50.0 uM. In kind it is functional, Homo sapiens. The essentials: as §2
The subject of assay [20] is HL-60. Nature of the assay: Polyamine levels in cultured HL60 cells on spermidine at the concentration of 10.0 uM. It counts as functional, Homo sapiens. The method in brief:
as §2

Assay [21] has as its system HL-60. Nature of the assay: Polyamine levels in cultured HL60 cells on spermidine at the concentration of 100.0 uM. In kind it is functional, Homo sapiens. The essentials:
as §2

The subject of assay [22] is HL-60. Nature of the assay: Polyamine levels in cultured HL60 cells on S-Adenosyl-methionine decarboxylase at the concentration of 0.1 uM. It counts as functional, Homo sapiens. The method in brief: as §2
The test system of assay [23] is HL-60. Kind of assay: Polyamine levels in cultured HL60 cells on putrescine at the concentration of 50.0 uM. It counts as functional, Homo sapiens. The essentials: as §2
For assay [24], the system named is HL-60. Kind of assay: Polyamine levels in cultured HL60 cells on spermine at the concentration of 1.0 uM. It counts as functional, Homo sapiens. The essentials:
as §2

Assay [25] deals with HL-60. Nature of the assay: Polyamine levels in cultured HL60 cells on S-Adenosyl-methionine decarboxylase at the concentration of 1.0 uM. It counts as functional, Homo sapiens. The essentials:
as §2

Assay [26] has as its system HL-60. Nature of the assay: Polyamine levels in cultured HL60 cells on spermidine at the concentration of 50.0 uM. It counts as functional, Homo sapiens. The method in brief:
as §2

Assay [27] relates to HL-60. Kind of assay: Polyamine levels in cultured HL60 cells on putrescine at the concentration of 100.0 uM. In kind it is functional, Homo sapiens. The essentials:
as §2

Assay [28] deals with HL-60. Kind of assay: Polyamine levels in cultured HL60 cells on spermidine at the concentration of 1.0 uM. It counts as functional, Homo sapiens. The method in brief: as §2
For assay [29], the system named is Trypanosoma brucei rhodesiense. Nature of the assay: Compound was evaluated for the inhibition of growth of brucei rhodesiense (KETRI 243). In kind it is functional, organism-based.

Sequence of S-adenosylmethionine decarboxylase (Escherichia coli) (P0A7F6 whole entry, looked up): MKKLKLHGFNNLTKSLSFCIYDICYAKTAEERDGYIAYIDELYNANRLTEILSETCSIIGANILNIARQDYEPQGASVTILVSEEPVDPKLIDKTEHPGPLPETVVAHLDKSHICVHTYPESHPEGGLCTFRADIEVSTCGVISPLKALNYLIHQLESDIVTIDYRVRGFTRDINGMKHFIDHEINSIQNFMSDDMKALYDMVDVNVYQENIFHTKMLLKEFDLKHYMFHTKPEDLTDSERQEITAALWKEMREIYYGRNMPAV

The term pIC50 denotes the IC50 on a negative log10 scale, so that one unit is a factor of ten. A lower pIC50 goes with a high IC50. As a reminder, the kinact is the maximal first-order rate at which the target is inactivated. For orientation: pKi means −log10 of the Ki, conventionally taken in molar units. A high value points to a low Ki. As for `C[S+](C[C@H]1O[C@@H](n2cnc3c(N)ncnc32)[C@H](O)[C@@H]1O)[C@H]1C=C[C@H](ON)C1` (stereo not given in full), in assay [1], the negative-log IC50 (pIC50) was 5.00. Further, the figures for the maximal inactivation rate constant (kinact) in [2] and in [3] were 0.025 min⁻¹ and 0.079 min⁻¹, respectively. For the same molecule, the negative logarithm of the Ki (pKi) in assay [4] is 4.67.
By Inhibition is commonly meant the drop in the measured response relative to a control, in per cent. Lower therefore signals a weak effect. For the molecule `C[S+](C[C@H]1O[C@@H](n2cnc3c(N)ncnc32)[C@H](O)[C@@H]1O)C1C=CC(ON)C1.O=S(=O)(O)O.O=S(=O)([O-])O` (stereo not given in full), the Activity was found to be 449 pmol/h/mg in the assay on HL-60 [5]; 489 pmol/h/mg with HL-60 [6]; 293 pmol/h/mg in the assay on HL-60 [7]; 27 nM/mg in the assay on HL-60 [8]; 0.94 nM/mg in the assay with HL-60 [9]; 30.4 nM/mg in the assay with HL-60 [10]. Besides, the Activity with HL-60 [11] is 0.71 nM/mg; in the assay on HL-60 [13], 31.6 nM/mg; in the assay on HL-60 [14] it was 0.71 nM/mg; in the assay on HL-60 [16] it was 7.9 nM/mg; in the assay with HL-60 [19], 28 nM/mg; with HL-60 [20] it was 8.4 nM/mg. Also, the Activity with HL-60 [21] is 16.1 nM/mg; in the assay with HL-60 [22] it was 355 pmol/h/mg; with HL-60 [23], 0.79 nM/mg; in the assay with HL-60 [24], 38.1 nM/mg; with HL-60 [25], 347 pmol/h/mg; in the assay with HL-60 [26], 11.2 nM/mg. For the same molecule, the Activity with HL-60 [27] worked out at 0.94 nM/mg; in the assay with HL-60 [28] it was 10.1 nM/mg. The pKi in assay [12] is 4.71. The negative logarithm of the IC50 (pIC50) in [1] is 6.05; in assay [29], 5.00. For the same molecule, the Inhibition in [15] is on record as 49%. Besides, the kinact is 0.115 min⁻¹ in assay [17] and 0.015 min⁻¹ in assay [18].
